Assay results taken from ChEMBL document CHEMBL5143539, “Synthesis and evaluation of dual-action kanglemycin-fluoroquinolone hybrid antibiotics” (Bioorg Med Chem Lett, 2022).
Converted amounts (≈) assume the structure as drawn.

Assays:
[1] = tested on: Staphylococcus aureus; experiment: Antibacterial activity against rifampicin resistant Staphylococcus aureus harboring RpoBH481Y mutant assessed as inhibition of bacterial growth; type: functional
[2] = tested on: Staphylococcus aureus; experiment: Antibacterial activity against wild type Staphylococcus aureus assessed as inhibition of bacterial growth; type: functional
[3] = tested on: Staphylococcus aureus; experiment: Antibacterial activity against ciprofloxacin resistant Staphylococcus aureus harboring ParCS80F and GyrAS84L double mutant assessed as inhibition of bacterial growth; type: functional
[4] = tested on: Staphylococcus aureus; experiment: Antibacterial activity against Staphylococcus aureus harboring RpoBH481Y/ParCS80F/GyrAS84L triple mutant assessed as inhibition of bacterial growth; type: functional
[5] = tested on: Escherichia coli; experiment: Antibacterial activity against Escherichia coli assessed as inhibition of bacterial growth; type: functional
Summary of the method: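 Run in duplicate, with the same result obtained in each trial.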

[6] = tested on: HEK293; experiment: Cytotoxicity against HEK293 cells; type: toxicity, cell-based, Homo sapiens

Row | SMILES | MIC [1] [µg/mL] | MIC [2] [µg/mL] | MIC [3] [µg/mL] | MIC [4] [µg/mL] | MIC [5] [µg/mL] | IC50 [6] [µg/mL]
1 | CC(=O)O[C@H]1[C@H](C)[C@H](O)[C@H](C)[C@@H](O)[C@@H](C(C)OC(=O)C(C)(C)CC(=O)N[C@@H]2CCCCN(c3c(F)cc4c(=O)c(C(=O)O)cn(C5CC5)c4c3Cl)C2)/C=C/C=C(/C)C(=O)NC2=CC(=O)c3c(c(O)c(C)c4c3C(=O)[C@@](C)(O/C=C/[C@H](O[C@H]3C[C@@H]5OCO[C@@H]5[C@@H](C)O3)[C@H]1C)O4)C2=O (some centres not stated) | 16 (≈ 11.8 µM) | 16 (≈ 11.8 µM) | 16 (≈ 11.8 µM) | > 64 | > 64 | > 64
2 | CC(=O)O[C@H]1[C@H](C)[C@H](O)[C@H](C)[C@@H](O)[C@@H](C(C)OC(=O)C(C)(C)CC(=O)O)/C=C/C=C(/C)C(=O)Nc2c3oc4cc(NC5(c6c(F)cc7c(=O)c(C(=O)O)cn8c7c6OC[C@@H]8C)CC5)cc(O)c4nc-3c3c4c(c(C)c(O)c3c2=O)O[C@](C)(O/C=C/[C@H](O[C@H]2C[C@@H]3OCO[C@@H]3[C@@H](C)O2)[C@H]1C)C4=O (some centres not stated) | 32 (≈ 22.8 µM) | 8 (≈ 5.7 µM) | 8 (≈ 5.7 µM) | > 64 | 4 (≈ 2.85 µM) | > 64
3 | CC(=O)O[C@H]1[C@H](C)[C@H](O)[C@H](C)[C@@H](O)[C@@H](C(C)OC(=O)C(C)(C)CC(=O)O)/C=C/C=C(/C)C(=O)Nc2c3oc4cc(NCCCN5Cc6cc(-c7ccc8c(=O)c(C(=O)O)cn(C9CC9)c8c7OC(F)F)ccc6[C@H]5C)cc(O)c4nc-3c3c4c(c(C)c(O)c3c2=O)O[C@](C)(O/C=C/[C@H](O[C@H]2C[C@@H]3OCO[C@@H]3[C@@H](C)O2)[C@H]1C)C4=O (some centres not stated) | 8 (≈ 5.1 µM) | 4 (≈ 2.55 µM) | 16 (≈ 10.2 µM) | > 64 | > 64 | > 64
4 | COc1c(N2CCN(C(=O)CC(C)(C)C(=O)OC(C)[C@H]3/C=C/C=C(/C)C(=O)NC4=CC(=O)c5c(c(O)c(C)c6c5C(=O)[C@@](C)(O/C=C/[C@H](O[C@H]5C[C@@H]7OCO[C@@H]7[C@@H](C)O5)[C@@H](C)[C@@H](OC(C)=O)[C@H](C)[C@H](O)[C@H](C)[C@H]3O)O6)C4=O)C(C)C2)c(F)cc2c(=O)c(C(=O)O)cn(C3CC3)c12 (some centres not stated) | > 64 | 64 (≈ 47.8 µM) | 32 (≈ 23.9 µM) | > 64 | > 64 | 21 (≈ 15.7 µM)
5 | CC(=O)O[C@H]1[C@H](C)[C@H](O)[C@H](C)[C@@H](O)[C@@H](C(C)OC(=O)C(C)(C)CC(=O)O)/C=C/C=C(/C)C(=O)Nc2c3oc4cc(N5CCN(c6cc7c(cc6F)c(=O)c(C(=O)O)cn7C6CC6)CC5)cc(O)c4nc-3c3c4c(c(C)c(O)c3c2=O)O[C@](C)(O/C=C/[C@H](O[C@H]2C[C@@H]3OCO[C@@H]3[C@@H](C)O2)[C@H]1C)C4=O (some centres not stated) | 32 (≈ 22.6 µM) | 0.5 (≈ 0.353 µM) | 0.5 (≈ 0.353 µM) | > 64 | 8 (≈ 5.65 µM) | > 64
6 | CC(=O)O[C@H]1[C@H](C)[C@H](O)[C@H](C)[C@@H](O)[C@@H](C(C)OC(=O)C(C)(C)CC(=O)O)/C=C/C=C(/C)C(=O)Nc2c3oc4cc(NCCCN5CCN(c6cc7c(cc6F)c(=O)c(C(=O)O)cn7C6CC6)CC5)cc(O)c4nc-3c3c4c(c(C)c(O)c3c2=O)O[C@](C)(O/C=C/[C@H](O[C@H]2C[C@@H]3OCO[C@@H]3[C@@H](C)O2)[C@H]1C)C4=O (some centres not stated) | 8 (≈ 5.43 µM) | 4 (≈ 2.71 µM) | 4 (≈ 2.71 µM) | > 64 | 16 (≈ 10.9 µM) | 44 (≈ 29.9 µM)
7 | CC(=O)O[C@H]1[C@H](C)[C@H](O)[C@H](C)[C@@H](O)[C@@H](C(C)OC(=O)C(C)(C)CC(=O)N[C@H]2[C@@H]3CN(c4nc5c(cc4F)c(=O)c(C(=O)O)cn5-c4ccc(F)cc4F)C[C@@H]32)/C=C/C=C(/C)C(=O)NC2=CC(=O)c3c(c(O)c(C)c4c3C(=O)[C@@](C)(O/C=C/[C@H](O[C@H]3C[C@@H]5OCO[C@@H]5[C@@H](C)O3)[C@H]1C)O4)C2=O (some centres not stated) | 16 (≈ 11.6 µM) | 8 (≈ 5.8 µM) | 8 (≈ 5.8 µM) | > 64 | > 64 | > 64
8 | CC(=O)O[C@H]1[C@H](C)[C@H](O)[C@H](C)[C@@H](O)[C@@H](C(C)OC(=O)C(C)(C)CC(=O)O)/C=C/C=C(/C)C(=O)Nc2c3oc4cc(NCCCNC5(c6c(F)cc7c(=O)c(C(=O)O)cn8c7c6OC[C@@H]8C)CC5)cc(O)c4nc-3c3c4c(c(C)c(O)c3c2=O)O[C@](C)(O/C=C/[C@H](O[C@H]2C[C@@H]3OCO[C@@H]3[C@@H](C)O2)[C@H]1C)C4=O (some centres not stated) | > 64 | 4 (≈ 2.74 µM) | 4 (≈ 2.74 µM) | > 64 | 64 (≈ 43.8 µM) | > 64
9 | COc1c(N2CCCC(N(C)c3cc(O)c4nc5c6c7c8c(C)c(O)c6c(=O)c(c-5oc4c3)NC(=O)/C(C)=C\C=C\[C@H](C(C)OC(=O)C(C)(C)CC(=O)O)[C@H](O)[C@@H](C)[C@@H](O)[C@@H](C)[C@H](OC(C)=O)[C@H](C)[C@@H](O[C@H]3C[C@@H]4OCO[C@@H]4[C@@H](C)O3)/C=C/O[C@@](C)(O8)C7=O)C2)c(F)cc2c(=O)c(C(=O)O)cn(C3CC3)c12 (some centres not stated) | 16 (≈ 10.9 µM) | 8 (≈ 5.43 µM) | 16 (≈ 10.9 µM) | > 64 | 64 (≈ 43.4 µM) | 36 (≈ 24.4 µM)
10 | COc1c(N2C[C@@H]3CCCN(C(=O)CC(C)(C)C(=O)OC(C)[C@H]4/C=C/C=C(/C)C(=O)NC5=CC(=O)c6c(c(O)c(C)c7c6C(=O)[C@@](C)(O/C=C/[C@H](O[C@H]6C[C@@H]8OCO[C@@H]8[C@@H](C)O6)[C@@H](C)[C@@H](OC(C)=O)[C@H](C)[C@H](O)[C@H](C)[C@H]4O)O7)C5=O)[C@@H]3C2)c(F)cc2c(=O)c(C(=O)O)cn(C3CC3)c12 (some centres not stated) | > 64 | 32 (≈ 23.4 µM) | 32 (≈ 23.4 µM) | > 64 | > 64 | 28 (≈ 20.5 µM)
11 | COc1c(N2CCCC(N(C)CCCNc3cc(O)c4nc5c6c7c8c(C)c(O)c6c(=O)c(c-5oc4c3)NC(=O)/C(C)=C\C=C\[C@H](C(C)OC(=O)C(C)(C)CC(=O)O)[C@H](O)[C@@H](C)[C@@H](O)[C@@H](C)[C@H](OC(C)=O)[C@H](C)[C@@H](O[C@H]3C[C@@H]4OCO[C@@H]4[C@@H](C)O3)/C=C/O[C@@](C)(O8)C7=O)C2)c(F)cc2c(=O)c(C(=O)O)cn(C3CC3)c12 (some centres not stated) | 16 (≈ 10.4 µM) | 8 (≈ 5.22 µM) | 8 (≈ 5.22 µM) | > 64 | > 64 | > 64
12 | CC(=O)O[C@H]1[C@H](C)[C@H](O)[C@H](C)[C@@H](O)[C@@H](C(C)OC(=O)C(C)(C)CC(=O)O)/C=C/C=C(/C)C(=O)Nc2c3oc4cc(N5Cc6cc(-c7ccc8c(=O)c(C(=O)O)cn(C9CC9)c8c7OC(F)F)ccc6[C@H]5C)cc(O)c4nc-3c3c4c(c(C)c(O)c3c2=O)O[C@](C)(O/C=C/[C@H](O[C@H]2C[C@@H]3OCO[C@@H]3[C@@H](C)O2)[C@H]1C)C4=O (some centres not stated) | 2 (≈ 1.32 µM) | 1 (≈ 0.662 µM) | 1 (≈ 0.662 µM) | > 64 | 16 (≈ 10.6 µM) | > 64
13 | COc1c(N2CCCC(N(C)C(=O)CC(C)(C)C(=O)OC(C)[C@H]3/C=C/C=C(/C)C(=O)NC4=CC(=O)c5c(c(O)c(C)c6c5C(=O)[C@@](C)(O/C=C/[C@H](O[C@H]5C[C@@H]7OCO[C@@H]7[C@@H](C)O5)[C@@H](C)[C@@H](OC(C)=O)[C@H](C)[C@H](O)[C@H](C)[C@H]3O)O6)C4=O)C2)c(F)cc2c(=O)c(C(=O)O)cn(C3CC3)c12 (some centres not stated) | > 64 | 32 (≈ 23.6 µM) | 16 (≈ 11.8 µM) | > 64 | > 64 | 23 (≈ 17 µM)
14 | CO/N=C1\CN(c2nc3c(cc2F)c(=O)c(C(=O)O)cn3C2CC2)CC1CNC(=O)CC(C)(C)C(=O)OC(C)[C@H]1/C=C/C=C(/C)C(=O)NC2=CC(=O)c3c(c(O)c(C)c4c3C(=O)[C@@](C)(O/C=C/[C@H](O[C@H]3C[C@@H]5OCO[C@@H]5[C@@H](C)O3)[C@@H](C)[C@@H](OC(C)=O)[C@H](C)[C@H](O)[C@H](C)[C@H]1O)O4)C2=O (some centres not stated) | > 64 | 16 (≈ 11.8 µM) | 8 (≈ 5.91 µM) | > 64 | > 64 | > 64
15 | CC(=O)O[C@H]1[C@H](C)[C@H](O)[C@H](C)[C@@H](O)[C@@H](C(C)OC(=O)C(C)(C)CC(=O)O)/C=C/C=C(/C)C(=O)Nc2c3oc4cc(N5CCC(CCCC(=O)N6Cc7cc(-c8ccc9c(=O)c(C(=O)O)cn(C%10CC%10)c9c8OC(F)F)ccc7[C@H]6C)CC5)cc(O)c4nc-3c3c4c(c(C)c(O)c3c2=O)O[C@](C)(O/C=C/[C@H](O[C@H]2C[C@@H]3OCO[C@@H]3[C@@H](C)O2)[C@H]1C)C4=O (some centres not stated) | > 64 | 64 (≈ 38.4 µM) | 64 (≈ 38.4 µM) | > 64 | > 64 | > 64
16 | COc1c(N2C[C@@H]3CCCN(CCCNc4cc(O)c5nc6c7c8c9c(C)c(O)c7c(=O)c(c-6oc5c4)NC(=O)/C(C)=C\C=C\[C@H](C(C)OC(=O)C(C)(C)CC(=O)O)[C@H](O)[C@@H](C)[C@@H](O)[C@@H](C)[C@H](OC(C)=O)[C@H](C)[C@@H](O[C@H]4C[C@@H]5OCO[C@@H]5[C@@H](C)O4)/C=C/O[C@@](C)(O9)C8=O)[C@@H]3C2)c(F)cc2c(=O)c(C(=O)O)cn(C3CC3)c12 (some centres not stated) | 16 (≈ 10.4 µM) | 1 (≈ 0.648 µM) | 1 (≈ 0.648 µM) | > 64 | > 64 | 38 (≈ 24.6 µM)
17 | COc1c(N2C[C@@H]3CCCN(c4cc(O)c5nc6c7c8c9c(C)c(O)c7c(=O)c(c-6oc5c4)NC(=O)/C(C)=C\C=C\[C@H](C(C)OC(=O)C(C)(C)CC(=O)O)[C@H](O)[C@@H](C)[C@@H](O)[C@@H](C)[C@H](OC(C)=O)[C@H](C)[C@@H](O[C@H]4C[C@@H]5OCO[C@@H]5[C@@H](C)O4)/C=C/O[C@@](C)(O9)C8=O)[C@@H]3C2)c(F)cc2c(=O)c(C(=O)O)cn(C3CC3)c12 (some centres not stated) | 8 (≈ 5.38 µM) | 0.5 (≈ 0.336 µM) | 0.5 (≈ 0.336 µM) | > 64 | 32 (≈ 21.5 µM) | > 64
